Our source for the IC50, Km and Activity values is ChEMBL document CHEMBL1157720, “Development of carbohydrate-derived inhibitors of acid sphingomyelinase” (Bioorg Med Chem, 2010).

Assay [1] is described as follows: Inhibition of aSMase in rat brain microsomal homogenate by fluorescence assay.
Assay [2] addresses T1, Sphingomyelin phosphodiesterase 2 (Rattus norvegicus, UniProt Q9ET64).
T1 sequence (Q9ET64 whole entry): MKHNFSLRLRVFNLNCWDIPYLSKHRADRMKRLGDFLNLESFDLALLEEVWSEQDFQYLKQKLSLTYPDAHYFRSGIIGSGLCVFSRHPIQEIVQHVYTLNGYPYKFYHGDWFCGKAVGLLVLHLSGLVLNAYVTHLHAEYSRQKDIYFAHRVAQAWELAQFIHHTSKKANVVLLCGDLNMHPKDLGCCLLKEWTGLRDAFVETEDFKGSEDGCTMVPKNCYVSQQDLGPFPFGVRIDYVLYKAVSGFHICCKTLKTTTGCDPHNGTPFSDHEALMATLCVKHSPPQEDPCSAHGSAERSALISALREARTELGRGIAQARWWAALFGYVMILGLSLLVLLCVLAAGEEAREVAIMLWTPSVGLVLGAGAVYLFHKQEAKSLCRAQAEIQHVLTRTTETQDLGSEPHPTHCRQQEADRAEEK
In words: Inhibition of nSMase in rat brain microsomal homogenate by micellar 14C-sphingomyelin assay.

For another assay, the species on record is Rattus norvegicus. The following applies: Brain, Microsomal.
A further assay deals with HEK293. Briefly: Inhibition of dexamethasone-induced apoptosis in HEK293 cells assessed as decrease in DNA fragmentation at 1 to 2 uM after 7 hrs by ELISA. Format: functional, cell-based. The following applies: Homo sapiens. The procedure, abridged: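 HEK-293 cells in medium with BrdU labelling solution (10 µM final) were plated at about 0.5 × 10³ cells/well. After 16 h they were washed and re-fed, then given 10^-8 M dexamethasone plus inhibitor for 7 h. Supernatant went to an anti-BrdU ELISA (secondary antibody, TMB), with absorbance at 370 nm. Quintuplicate.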

Active and inactive are the calls of the source. The calls are words filed in the database; no cut-off is given here.

For `O=P(O)(O)OC[C@H]1OC(O)[C@H](OP(=O)(O)O)[C@@H](O)[C@@H]1OP(=O)(O)O` (some centres not stated), the IC50 in assay [1] was > 50 µM.

In the case of `CCCCCCCCS(=O)(=O)OC[C@H]1OC(O)[C@H](OP(=O)(O)O)[C@@H](O)[C@@H]1OP(=O)(O)O` (some centres not stated), the IC50 is > 100 µM in assay [2] and 2.34 µM in assay [1]. As for `CCS(=O)(=O)OC[C@H]1OC(O)[C@H](OP(=O)(O)O)[C@@H](O)[C@@H]1OP(=O)(O)O` (some centres not stated), the IC50 in assay [2] was > 100 µM; in assay [1], 39.6 µM. `CCCCCCS(=O)(=O)OC[C@H]1OC(O)[C@H](OP(=O)(O)O)[C@@H](O)[C@@H]1OP(=O)(O)O` (some centres not stated): the IC50 in assay [2] was > 100 µM. With `CCCCCC/C=C\C=C/C/C=C\C/C=C\CCCC(=O)OC(COC(=O)CCCCCCCCCCCCCCCCC)COP(=O)(O)O[C@@H]1[C@H](O)[C@H](OP(=O)(O)O)[C@@H](O)[C@H](OP(=O)(O)O)[C@H]1O` (some centres not stated), in assay [2], the IC50 is > 100 µM. Besides, the Km in the assay filed under Rattus norvegicus worked out at 0.53 µM. `CCCCCCCCCCCCS(=O)(=O)OC[C@H]1OC(O)[C@H](OP(=O)(O)O)[C@@H](O)[C@@H]1OP(=O)(O)O` (some centres not stated): the IC50 in assay [2] was > 100 µM; in assay [1], 0.44 µM. In addition, the outcome with HEK293 was Active. Consider `O=P(O)(O)OC[C@H]1OC[C@H](OP(=O)(O)O)C[C@@H]1OP(=O)(O)O`, for which the IC50 in assay [1] is > 50 µM.

The IC50 is the concentration needed to halve the response being measured. High values mean weaker potency in that assay, low ones greater potency in that assay. The term Km denotes the substrate concentration at which the rate is half of its maximum.
